Measured values reported in article PMC6528680 (Journal of natural products, 2019).
Like-named read-outs stand apart in the source and are kept apart here.

What was measured:
[1] = tested on: RANKL-stimulated osteoclast formation in RAW 264.7 cells; assay: RANKL-stimulated osteoclastogenesis assay; format: cell-based, murine; details: even at 10-fold higher doses than the curcumin IC50
How it was run: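 RAW 264.7 cells were seeded at 5×10^3/well in DMEM with 10% FBS and 1% pen/strep and left to adhere overnight at 37°C, 5% CO2. They were pretreated 4 h with the test compound, then stimulated with recombinant mouse RANKL (50 ng/mL final) for 72 h at 37°C. TRAP-positive multinucleated osteoclasts were counted. n=4/group, mean ± SEM.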

[2] = biological target: T1, rh-HPSE (Homo sapiens, UniProt Q9Y251); assay: Deconjugation of curcumin-glucuronide by recombinant enzyme; format: biochemical; details: 5 μg/mL (100 nM) enzyme, 459 nM substrate, 24 h, 37°C, pH 5
T1 sequence (Q9Y251 158-543 limits assumed): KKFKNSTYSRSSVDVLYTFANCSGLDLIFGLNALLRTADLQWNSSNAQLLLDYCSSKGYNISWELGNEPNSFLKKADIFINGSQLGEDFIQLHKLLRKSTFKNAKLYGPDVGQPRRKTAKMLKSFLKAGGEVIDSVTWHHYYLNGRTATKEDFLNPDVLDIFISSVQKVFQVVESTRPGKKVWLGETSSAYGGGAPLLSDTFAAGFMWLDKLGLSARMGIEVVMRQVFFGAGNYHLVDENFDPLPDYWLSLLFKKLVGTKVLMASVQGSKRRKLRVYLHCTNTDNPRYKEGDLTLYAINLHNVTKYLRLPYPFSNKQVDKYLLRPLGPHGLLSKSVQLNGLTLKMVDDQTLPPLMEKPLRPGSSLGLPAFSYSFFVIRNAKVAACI
T1 sequence (Q9Y251 36-109 limits assumed): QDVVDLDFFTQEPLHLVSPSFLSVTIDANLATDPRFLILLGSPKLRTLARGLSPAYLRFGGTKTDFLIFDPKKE
How it was run: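 Recombinant human enzyme was incubated with synthesized glucuronide substrate in an enzyme-optimized pH 5 buffer for 24 h at 37°C. Activity was taken from quantitation of the remaining glucuronide substrate and the released aglycone product. n=3–6 per group.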

[3] = format: in vivo, mice (C57BL/6J, C3H/HeJ, mps/mps); details: for concentration at 20 min: mouse, ip, 100 mg/kg
How it was run: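 Test compound dosed IP at 100 mg/kg in DMSO to 15-week female BL/6J, female HeJ and male mps/mps mice (n=3–5/group). Blood and marrow were taken under isoflurane at 20 min. Marrow pellets were resuspended in 50 mM sodium acetate pH 5 and held 2 h on ice, then supernatants were kept. Serum was acidified to pH 5, and aglycone and glucuronide were measured by HLB solid-phase extraction and LC/MS. Mean ± SEM.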

[4] = biological target: T2, GUSB (Mus musculus, UniProt P12265); format: biochemical, C57BL/6NJ mice; details: 10 μM added in vitro, 2 h, 37°C, physiologic pH
T2 sequence (P12265 23-648): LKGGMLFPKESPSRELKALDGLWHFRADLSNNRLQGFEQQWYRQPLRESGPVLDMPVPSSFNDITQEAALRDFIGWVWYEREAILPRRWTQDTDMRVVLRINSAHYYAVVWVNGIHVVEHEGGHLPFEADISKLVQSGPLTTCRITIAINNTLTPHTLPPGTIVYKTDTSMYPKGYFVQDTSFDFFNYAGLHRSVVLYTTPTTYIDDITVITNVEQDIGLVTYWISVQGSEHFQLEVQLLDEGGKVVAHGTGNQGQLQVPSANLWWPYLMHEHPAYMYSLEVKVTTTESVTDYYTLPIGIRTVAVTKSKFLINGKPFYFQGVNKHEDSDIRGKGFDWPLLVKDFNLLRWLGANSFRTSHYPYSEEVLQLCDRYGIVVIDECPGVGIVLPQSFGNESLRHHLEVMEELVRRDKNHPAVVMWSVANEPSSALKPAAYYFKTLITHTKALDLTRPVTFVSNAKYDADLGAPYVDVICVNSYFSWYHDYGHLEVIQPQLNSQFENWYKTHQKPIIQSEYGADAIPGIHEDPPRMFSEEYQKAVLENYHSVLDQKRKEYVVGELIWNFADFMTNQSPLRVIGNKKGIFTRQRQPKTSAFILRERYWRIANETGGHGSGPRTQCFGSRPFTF

[5] = format: in vivo, mice (C57BL/6J, C3H/HeJ); details: mouse, po, 500 mg/kg
How it was run: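 Oral gavage of 500 mg/kg in DMSO to C57BL/6J and C3H/HeJ mice (n=3–4/group), with sampling at 30 min under isoflurane. Marrow pellets were suspended in 50 mM sodium acetate pH 5 for 2 h on ice and centrifuged. Serum was acidified to pH 5 with HCl before HLB extraction and LC/MS. Marrow concentrations were corrected to pellet volume, assuming density 1.06 g/ml. Mean ± SEM.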

[6] = biological target: T2, GUSB; format: biochemical, C57BL/6J mice; details: 0.5 μM curcumin-glucuronide added ex vivo, sodium acetate buffer 50 mM pH 5, 2 h

With `COc1cc(/C=C/C(=O)CC(=O)/C=C/c2ccc(O[C@@H]3O[C@H](C(=O)O)[C@@H](O)[C@H](O)[C@H]3O)c(OC)c2)ccc1O` [curcumin-glucuronide] the “Effect on RANKL-stimulated osteoclast formation” value [1] was “without effect”, the “Ability of HPSE to deconjugate curcumin glucuronide” value [2] was “only GUSB and KL were able to deconjugate” and the concentration at 20 min ([3]; female, C3H/HeJ, bone marrow suspension) was 2.7 µM. It also gave a concentration at 20 min ([3]; female, C3H/HeJ, serum) of 92.1 µM, a concentration at 20 min ([3]; female, C57BL/6J, bone marrow suspension) of 1.3 µM and a concentration at 20 min ([3]; female, C57BL/6J, serum) of 92.7 µM. The concentration at 20 min ([3]; male, mps/mps, serum) was 151 µM, the “Increase of bone marrow curcumin-glucuronide concentrations vs BL/6J” value ([3]; mps/mps mice, IP curcumin) was 4 fold and the “Deconjugation in conditioned media from bone marrow cells” value [4] was “forming detectable aglycone curcumin”. It also gave a concentration at 30 min ([5]; C57BL/6J, bone marrow suspension) of 0.36 µM, a concentration at 30 min ([5]; C57BL/6J, serum) of 82.7 µM and a concentration at 30 min ([5]; male, C3H/HeJ, bone marrow suspension) of 1.19 µM. The concentration at 30 min ([5]; male, C3H/HeJ, serum) was 80 µM and the “Deconjugation by soluble GUSB activity in cell-free marrow fractions” value [6] was “sufficient to deconjugate”.
